The sample as a whole holds a higher share of hits than the screen did.
T cruzi HTS – inhibitors of intracellular Trypanosoma cruzi | intracellular Trypanosoma cruzi in host cells, plate reader | activity score (inhibition), % at 5.01 µM | 22,000 tested, 4.9% active | AID 651903; in the data active = activity score above about 55%; inconclusive = no clear call, values can overlap the other calls;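 also: parasites and compound incubated about four days before reading; 0% = median of neutral control wells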
A1 apoptosis 2 – compounds inhibiting A1, read as caspase activation; MEF A1-2A-BIM cells, caspase-Glo luminescence, 3 h; percent of clofoctol response, DMSO zero; caspase activation, % (concentration not given with the values); 24,000 tested, under 10 active; in the data active = caspase activation above about 5.9%; inconclusive = no clear call, values can overlap the other calls; inactive = below about 2.2%
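System: mouse embryonic fibroblasts co-expressing A1 and BIM (A1-2A-BIM), primed for A1 dependence; amount: 2500 cells/well; doses: 50 nL pinned compound; schedule: cells settled overnight, compound exposure 3 h at 37 °C, 5% CO2; detection: Caspase-Glo 3/7 luminescence, 1 h at room temperature; read-out: Caspase-3/7 activation, seen as rise in luminescence signal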
INS-1E rescue – rescue of cytokine-induced death in INS-1E beta cells | AID 488910 | INS-1E cytokine-induced death, ATP luminescence, 48 h; normalised: neutral wells 0, positive control 100 | protection from cytokine-induced ATP loss, % at 10 µM | 20,000 tested, 0.1% active;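 active = mean replicate protection from cytokine-induced ATP loss at least 50% and at least 75% of replicates each reaching 50%; inconclusive = meets only one of the two criteria, mean or replicate share; inactive = fails both the mean and replicate share criteria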
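Test system: INS-1E rat cells | Quantity: 8000 cells per well | Medium: Phenol-red-free RPMI with 5% fetal bovine serum | Reagent: Cytokine cocktail of IFN-γ, TNF-α and IL-1β | Doses: One compound concentration, pin transfer | Timing: 48 h co-treatment, 10 min post-lysis read | Technique: Luminescent ATP assay (CellTiter-Glo)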
The depositor's hits bear a star; ? = inconclusive; · = no result given.

SMILES	T cruzi HTS	A1 apoptosis 2	INS-1E rescue
Cc1ccc(O)c(/C=N/NC(=O)CCCCCCC(=O)Nc2ccccc2O)c1	·	-1	·
C[C@H](CO)N1C[C@H](C)[C@H](CN(C)Cc2ccc(C(=O)Nc3ccccc3N)cc2)Oc2c(cccc2N(C)C)C1=O	56*	·	21
O=C(NO)c1cccc(C(=O)N/N=C/c2ccc3c(c2)CCO3)c1	-7	-1	-11
O=C(CCCCCCC(=O)Nc1ccccc1O)N/N=C/c1ccc(-c2cccc(Cl)c2)o1	·	-1	·
C[C@@H]1CN([C@@H](C)CO)C(=O)Cc2cc(NC(=O)Nc3ccc(C(F)(F)F)cc3)ccc2O[C@@H]1CN(C)Cc1ccc(C(=O)Nc2ccccc2N)cc1	84*	·	-28
C[C@@H]1CN([C@H](C)CO)C(=O)c2cccc(NC(=O)c3ccncc3)c2O[C@H]1CN(C)Cc1ccc(C(=O)O)cc1	-10	-1	1
C[C@@H]1CN([C@@H](C)CO)C(=O)c2cccc(NC(=O)CCCCCC(=O)Nc3ccccc3N)c2O[C@H]1CN(C)Cc1ccccc1	72*	-1	19
COC(=O)CCCCCCC(=O)N/N=C/c1cc(OC)c(OC)cc1[N+](=O)[O-]	0	-1	11
C[C@H]1CN([C@@H](C)CO)C(=O)c2cccc(NC(=O)Nc3ccc(C(F)(F)F)cc3)c2O[C@H]1CN(C)C(=O)Nc1ccc(C(F)(F)F)cc1	48	·	-3
CC1(C)COC(CCC/C=N/NC(=O)c2ccccn2)OC1	-6	0	5
O=C(C1=C[C@H](c2coc3ccccc3c2=O)C[C@H](OCCCCO)O1)N1CCCCCCC1	·	2	·
OCc1ccc(-c2ccncc2)cc1	·	1	·
Cc1noc(C)c1S(=O)(=O)Nc1ccc2c(c1)C(=O)N([C@H](C)CO)C[C@@H](C)[C@@H](CN(C)Cc1ccc(Cl)c(Cl)c1)O2	5	·	-8
C[C@@H]1CN([C@@H](C)CO)C(=O)c2cc(NC(=O)Nc3ccc(C(F)(F)F)cc3)ccc2O[C@@H]1CN(C)Cc1ccc(Cl)c(Cl)c1	75*	0	-46
C[C@@H]1CN([C@H](C)CO)C(=O)c2cc(NC(=O)Nc3ccc(C(F)(F)F)cc3)ccc2O[C@@H]1CN(C)Cc1ccccc1	14	-1	-31
C[C@H](CO)N1C[C@H](C)[C@H](CN(C)Cc2ccc(C(F)(F)F)cc2)Oc2ccc(NC(=O)Nc3ccc(F)cc3)cc2C1=O	58*	-2	·
COc1ccc(CN(C)C[C@H]2Oc3ccc(NC(=O)Cc4cn(C)c5ccccc45)cc3CC(=O)N([C@H](C)CO)C[C@H]2C)cc1	14	1	-7
C[C@@H]1CCCCO[C@H](CN(C)CC2CCCCC2)[C@@H](C)CN([C@H](C)CO)C(=O)c2cc(NC(=O)Nc3ccc4c(c3)OCO4)ccc2O1	79*	·	-14
C[C@@H]1CN([C@@H](C)CO)C(=O)c2cccc(NC(=O)c3nc4ccccc4s3)c2O[C@@H]1CN(C)C(=O)Nc1ccc(F)cc1	7	·	-4
COCCOC(=O)N1C(=O)[C@@]2(c3cc(C#CC4(O)CCCCCC4)ccc31)[C@H](C(N)=O)[C@H]1C(=O)O[C@H](c3ccccc3)[C@H](c3ccccc3)N1[C@@H]2c1ccc(OCCO)cc1	·	-1	·
C[C@@H]1CN([C@@H](C)CO)C(=O)c2cccc(NC(=O)CCCCCC(=O)Nc3ccccc3N)c2O[C@@H]1CN(C)S(=O)(=O)c1ccc(Cl)cc1	56*	0	-18
C[C@H]1CN([C@@H](C)CO)C(=O)c2cccc(NC(=O)Nc3ccc(C(F)(F)F)cc3)c2O[C@H]1CN(C)Cc1ccc(Oc2ccccc2)cc1	69*	-2	-77
C[C@H](CO)N1C[C@H](C)[C@H](CN(C)S(=O)(=O)c2ccccc2)OCc2cnnn2CCCC1=O	-11	·	·
COc1ccc(NC(=O)Nc2ccc3c(c2)C(=O)N([C@H](C)CO)C[C@H](C)[C@H](CN(C)Cc2ccc(C(F)(F)F)cc2)OCCCC[C@@H](C)O3)cc1	71*	·	-4
Cc1ccc(S(=O)(=O)Nc2ccc3c(c2)CC(=O)N([C@@H](C)CO)C[C@@H](C)[C@@H](CN(C)Cc2ccc4c(c2)OCO4)O3)cc1	27	-2	-3
C[C@H](CO)N1C[C@H](C)[C@@H](CN(C)CC2CCCCC2)Oc2c(NC(=O)c3nc4ccccc4s3)cccc2C1=O	64*	·	-41
C[C@H](CO)N1C[C@H](C)[C@@H](CN(C)CC2CC2)Oc2c(NC(=O)c3nc4ccccc4s3)cccc2C1=O	27	0	-18
C[C@@H]1CCCCO[C@H](CN(C)S(=O)(=O)c2ccc(Cl)cc2)[C@H](C)CN([C@@H](C)CO)C(=O)c2cc(NC(=O)Nc3ccc(C(F)(F)F)cc3)ccc2O1	·	0	·

High-throughput results as filed in PubChem BioAssay.
